Each structure is given as a SMILES string. pKi: −log10 of the molar value.

In general, pKi refers to the negative decadic logarithm of the Ki, by convention in mol/L. The term logP denotes a log measure of how a compound divides between an organic and an aqueous phase. Read a low logP as lower lipophilicity.

Series [1] is described as follows: Metabolic stability in Wistar rat brain assessed as remaining parent compound after 60 mins by HPLC analysis. The class given is ADME, tissue-based. As to conditions: read-out: Stability. Put shortly: (§1)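 ¹⁸F-labelled compounds given to naïve Wistar rats (n = 1). Brain extracts were taken at 10, 30 and 60 min post-injection and analysed by HPLC. The read-out is % parent.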

Series [2] in a line: Metabolic stability in Wistar rat brain assessed as remaining parent compound after 30 mins by HPLC analysis. The class given is ADME, tissue-based. As to conditions: read-out: Stability. A digest of the protocol:
as §1

Series [3] in a line: Metabolic stability in Wistar rat brain assessed as remaining parent compound after 10 mins by HPLC analysis. In kind it is ADME, tissue-based. As to conditions: read-out: Stability. Put shortly: as §1
A further series has as its target Translocator protein (Rattus norvegicus, UniProt P16257). Kind of series: Displacement of [3H]PK11195 from PBR receptor in Wistar rat heart homogenates. In kind it is tissue-based. A digest of the protocol:
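Competition binding against [³H]PK11195 in homogenised rat heart tissue.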
A general note: Loss of bound radioactivity is the signal in a displacement assay; it reports binding, not function.

Series [4] is described as follows: Octanol-water partition coefficient, log P of the compound by reversed phase liquid chromatography. The class given is physicochemical.
The nature of series [5]: Ratio of drug uptake in Wistar rat brain to Wistar rat striatum after 30 mins. Conditions: in vivo, 0.5 h.
A further series deals with Striatum. In words: Ratio of drug uptake in Wistar rat striatum after 2 mins to Wistar rat striatum after 30 mins. In kind it is ADME, tissue-based. Conditions: in vivo. Put shortly:
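Biodistribution of ¹⁸F-compounds in naïve Wistar rats (n = 3). Regional brain uptake was measured as % id/g at 2 and 30 min post-injection. Ratios were taken between regions, olfactory bulb:striatum at 30 min, and between times, 2:30 min.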

Series [6] is described as follows: Metabolic stability in Wistar rat plasma after 15 mins by HPLC analysis. In kind it is ADME, cell-free. As to conditions: read-out: Stability. Put shortly: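 Radiolabelled compound was incubated in plasma at 37 °C for 15 min. Chiral HPLC analysis then gave the percentage of the active enantiomer that remained.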

Chain of Translocator protein (P16257 whole entry, looked up): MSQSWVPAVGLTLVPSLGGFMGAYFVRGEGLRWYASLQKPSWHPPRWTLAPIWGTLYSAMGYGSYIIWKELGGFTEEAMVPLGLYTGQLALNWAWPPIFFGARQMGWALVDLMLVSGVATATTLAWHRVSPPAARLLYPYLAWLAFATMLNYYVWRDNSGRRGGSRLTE

For `[3H]C([3H])([3H])N(C(=O)c1cc2ccccc2c(-c2ccccc2Cl)n1)C(C)CC` (stereo not drawn), the remaining at 1 h in series [1] amounted to 100%. Besides, the remaining at 0.5 h in series [2] was determined as 100%. In series [3], the remaining at 10 min amounted to 100%.

`CCN(CCF)C(=O)c1sc2ccccc2c2nc3ccccc3c1-2` had a pKi at Translocator protein of 6.53.

In the case of `CCN(CC)C(=O)C1Sc2ccccc2-c2c1c1ccccc1n2CCF` (racemic), in series [2], the remaining at 0.5 h was 95%. Moreover, the lipophilicity (logP) in series [4] turned out to be 3.76. Further, in series [3], the remaining at 10 min is 99%. Also, the Ratio was determined as 1.42 in series [5] and 2.16 in the series with Striatum.

Take `CCN(CC)C(=O)C1Sc2ccccc2-c2c1c1ccc(OC)cc1n2CCF` (racemic): the remaining at 1 h in series [1] was found to be 98%. Further, the remaining at 0.5 h in series [2] stood at 98%. This molecule showed a logP in series [4] of 3.82. At Translocator protein, the pKi is 9.40. In addition, the remaining at 10 min in series [3] turned out to be 99%. Also, the figures for the Ratio (in series [5]; in the series on Striatum) were 3.5 and 4.75, respectively.

`CCN(CC)C(=O)C1(C)Sc2ccccc2-c2c1c1ccccc1n2CCF` (racemic): the logP in series [4] worked out at 4. The molecule further gave a negative logarithm of the Ki (pKi) on Translocator protein of 7.88. The Ratio worked out at 0.88 in series [5] and 2.75 in the series with Striatum.

`CCN(CC)C(=O)C1Sc2ccccc2-c2c1c1cc(OC)ccc1n2CCF` (racemic): in series [1], the remaining at 1 h is 96%. Besides, the remaining at 0.5 h in series [2] came to 97%. This molecule also displayed a lipophilicity (logP) in series [4] of 3.77. In addition, in series [3], the remaining at 10 min stood at 98%. Moreover, the Ratio in the series with Striatum is 1.73.

`CCN(CC)C(=O)CC1c2cc(OC)ccc2-c2c1c1ccccc1n2CCF` (racemic) showed a pKi at Translocator protein of 6.81.

Take `CCN(CC)C(=O)C1c2ccccc2-c2[nH]c3ccccc3c21` (racemic): the negative-log Ki (pKi) at Translocator protein was 9.10. Moreover, the Ratio amounted to 1 in series [5] and 5.8 in the series on Striatum.

In series [4], `CCN(CC)C(=O)C1Cc2ccccc2-c2c1c1ccccc1n2CCF` (racemic) returned a log partition coefficient (logP) of 3.69. Also, the negative-log Ki (pKi) at Translocator protein was 8.95.

Take `CCN(CC)C(=O)C1(C)c2c(n(CCF)c3ccccc23)-c2ccccc2S1(=O)=O` (racemic): in series [4], the logP turned out to be 3.1. The pKi at Translocator protein was 6.39.

In series [4], `CCN(CC)C(=O)C1c2c(n(CCF)c3ccccc23)-c2ccccc2S1(=O)=O` (racemic) returned a lipophilicity (logP) of 3. Further, the pKi at Translocator protein was 8.06. The Ratio is given as 2.13 in series [5] and 1.75 in the series on Striatum.

`CCN(CC)C(=O)C1Sc2cc(N(CCF)C(C)=O)ccc2-c2c1c1ccccc1n2CCF` (racemic) yielded a logP in series [4] of 3.13. For the same molecule, the negative-log Ki (pKi) on Translocator protein was 8.87.

Molecule `CCN(CC)C(=O)C1Sc2cc(NC(C)=O)ccc2-c2c1c1ccccc1n2CCF` (racemic) yielded a logP in series [4] of 3.15. The pKi on Translocator protein was 9.41.

`CCN(CC)C(=O)C1Sc2ccc(O)cc2-c2c1c1ccccc1n2CCF` (racemic) gave a negative logarithm of the Ki (pKi) on Translocator protein of 9.26. The figures for the Ratio (in series [5]; with Striatum) were 1.25 and 0.75, respectively.

Molecule `CCN(CC)C(=O)C1Sc2cc(O)ccc2-c2c1c1ccccc1n2CCF` (racemic) returned a log partition coefficient (logP) in series [4] of 2.7. This molecule also gave a negative logarithm of the Ki (pKi) at Translocator protein of 9.48. Also, the values for the Ratio (in series [5]; in the series with Striatum) were 1.44 and 1.11, respectively.

`CCN(CC)C(=O)C1Sc2cc(F)ccc2-c2c1c1ccccc1n2CCF` (racemic) gave a logP in series [4] of 3.87.

Molecule `CCN(CC)C(=O)C1Sc2c(F)cccc2-c2c1c1ccccc1n2CCF` (racemic) came in with a log partition coefficient (logP) in series [4] of 3.79.

As for `CCN(CC)C(=O)C1Sc2ccc(F)cc2-c2c1c1ccccc1n2CCF` (racemic), in series [4], the log partition coefficient (logP) turned out to be 3.84. For the same molecule, the negative logarithm of the Ki (pKi) on Translocator protein was 9.41. For the same molecule, the Ratio in series [5] was found to be 1.37; in the series with Striatum it was 2.11.

In series [4], `CCN(CC)C(=O)C1Sc2c(OC)cccc2-c2c1c1ccccc1n2CCF` (racemic) registered a log partition coefficient (logP) of 3.67. The molecule further had a negative logarithm of the Ki (pKi) at Translocator protein of 9.48. For the same molecule, the Ratio in series [5] came to 1.53; in the series on Striatum it was 1.07.

As for `CCN(CC)C(=O)C1Sc2cc(OC)ccc2-c2c1c1ccccc1n2CCF` (racemic), the log partition coefficient (logP) in series [4] amounted to 3.91. Also, the negative logarithm of the Ki (pKi) on Translocator protein was 9.52. Also, the values for the Ratio (in series [5]; in the series on Striatum) were 1.4 and 1.17, respectively.

In series [4], `CCN(CC)C(=O)C1Sc2ccc(OC)cc2-c2c1c1ccccc1n2CCF` (racemic) yielded a logP of 3.65. At Translocator protein, the pKi is 9.52. In addition, the Ratio in series [5] was determined as 1.37; with Striatum it was 1.42.

Take `CCOc1ccc2c(c1)c1c(n2CCF)-c2ccccc2SC1C(=O)N(CC)CC` (racemic): in series [4], the logP amounted to 3.88. This molecule gave a pKi at Translocator protein of 9.28. Also, the values for the Ratio (in series [5]; in the series on Striatum) were 2.67 and 2.89, respectively.

With `CCN(CC)C(=O)C1Sc2cccc(OC)c2-c2c1c1ccccc1n2CCF` (racemic), in series [4], the logP came to 3.67. For the same molecule, the pKi at Translocator protein is 8.97. The Ratio is on record as 1.78 in series [5] and 3 in the series on Striatum.

For the molecule `CCN(CC)C(=O)C1Sc2ccccc2-c2c1c1cc(C#N)ccc1n2CCF` (racemic), the logP in series [4] was 3.6. On Translocator protein, this molecule gave a pKi of 9.72. The figures for the Ratio (in series [5]; with Striatum) were 1.93 and 2.23, respectively.

Molecule `CCN(CC)C(=O)C1Sc2ccccc2-c2c1c1cc(OC(F)(F)F)ccc1n2CCF` (racemic) gave a lipophilicity (logP) in series [4] of 4.03. The molecule further gave a negative logarithm of the Ki (pKi) at Translocator protein of 9.59. Moreover, the Ratio is 1.46 in series [5] and 1.29 in the series on Striatum.

Take `CCN(CC)C(=O)C1Sc2ccccc2-c2c1c1cc(C)ccc1n2CCF` (racemic): the logP in series [4] came out at 3.96. At Translocator protein, this molecule had a negative logarithm of the Ki (pKi) of 9.47. For the same molecule, the Ratio in series [5] came to 1.73; with Striatum, 2.

`CCN(CC)C(=O)C1Sc2ccccc2-c2c1c1cc(Br)ccc1n2CCF` (racemic) registered a log partition coefficient (logP) in series [4] of 4.23. Further, on Translocator protein, the pKi was 9.33. Besides, the Ratio in series [5] worked out at 1.35; with Striatum it was 1.53.

For the molecule `CCN(CC)C(=O)C1Sc2ccccc2-c2c1c1cc(F)ccc1n2CCF` (racemic), the logP in series [4] came out at 3.85. On Translocator protein, this molecule gave a negative logarithm of the Ki (pKi) of 9.31. Besides, the Ratio amounted to 1.16 in series [5] and 1.6 in the series on Striatum.

On to `CCN(CC)C(=O)C1Sc2ccccc2-c2[nH]c3ccc(NC(C)=O)cc3c21` (racemic), for which the pKi at Translocator protein was 7.23.

For `CCN(CC)C(=O)C1Sc2ccccc2-c2c1c1cc(O)ccc1n2CCF` (racemic), the logP in series [4] stood at 3.19. Besides, the negative logarithm of the Ki (pKi) at Translocator protein is 7.72. In addition, the Ratio in series [5] was found to be 1; with Striatum, 1.33.

Regarding `CCN(CC)C(=O)C1Sc2ccccc2-c2c1c1ccc(OC)nc1n2CCF` (racemic), in series [4], the logP is 3.87. On Translocator protein, the negative logarithm of the Ki (pKi) was 8.07. Also, the results for the Ratio (in series [5]; in the series with Striatum) were 2.11 and 4.67, respectively.

In series [4], `CCN(CC)C(=O)C1Sc2ccccc2-c2c1c1cccnc1n2CCF` (racemic) returned a logP of 3.12. The same molecule had a negative logarithm of the Ki (pKi) at Translocator protein of 8.41.

With `CCN(CC)C(=O)C1Sc2ccccc2-c2c1c1cc(Cl)ccc1n2CCF` (racemic), in series [4], the logP came to 4.17. Further, the negative logarithm of the Ki (pKi) at Translocator protein is 9.64. In addition, the Ratio in series [5] is 1.57; with Striatum, 1.29.

For `CCN(CC)C(=O)C1Sc2ccccc2-c2c1c1cccc(OC)c1n2CCF` (racemic), the lipophilicity (logP) in series [4] amounted to 3.85. For the same molecule, the negative logarithm of the Ki (pKi) on Translocator protein was 9.03. Further, the Ratio in series [5] was 2; with Striatum, 5.

As to `CCN(CC)C(=O)C1Sc2ccccc2-c2c1c1c(OC)cccc1n2CCF` (racemic), the negative logarithm of the Ki (pKi) on Translocator protein was 8.96. The Ratio in series [5] is 2.42; with Striatum, 2.

On to `CCN(CC)C(=O)C1Sc2ccccc2-c2[nH]c3ccccc3c21` (racemic), for which the pKi at Translocator protein was 9.12.

As for `CCN(CC)C(=O)C1Sc2ccccc2-c2c1c1ccccc1n2Cc1cn(CCF)nn1` (racemic), the negative-log Ki (pKi) on Translocator protein is 7.20.

`CCN(CC)C(=O)C1Sc2cc(OCCF)ccc2-c2c1c1ccccc1n2C` (racemic): on Translocator protein, the pKi is 9.46.

For `CCN(CC)C(=O)C1Sc2ccccc2-c2c1c1ccccc1n2CCCCF` (racemic), the pKi on Translocator protein is 9.28.

The molecule `CCN(CC)C(=O)C1Sc2ccccc2-c2c1c1ccccc1n2CCCF` (racemic) gave a negative logarithm of the Ki (pKi) on Translocator protein of 9.44.

In turn, `CCN(CC)C(=O)C1Sc2ccccc2-c2c1c1ccccc1n2CCF` (single isomer, unassigned; form 1) gave a pKi on Translocator protein of 8.28.

The molecule `CCN(CC)C(=O)C1(C)Sc2ccccc2-c2c1c1ccccc1n2CCF` (single isomer, unassigned; form 1) had a pKi at Translocator protein of 7.52.

Regarding `CCN(CC)C(=O)C1Sc2ccccc2-c2c1c1cc(OC)ccc1n2CCF` (single isomer, unassigned; form 1), on Translocator protein, the negative logarithm of the Ki (pKi) is 8.93.

Molecule `CCN(CC)C(=O)C1Sc2ccccc2-c2c1c1ccccc1n2CCF` (single isomer, unassigned; form 2) had a pKi at Translocator protein of 9.66. Further, in series [6], the remaining at 0.25 h is 83%.

As for `CCN(CC)C(=O)C1(C)Sc2ccccc2-c2c1c1ccccc1n2CCF` (single isomer, unassigned; form 2), the pKi on Translocator protein is 7.77.

Take `CCN(CC)C(=O)C1Sc2ccccc2-c2c1c1cc(OC)ccc1n2CCF` (single isomer, unassigned; form 2): at Translocator protein, the negative logarithm of the Ki (pKi) was 9.54.

(Values after ChEMBL document CHEMBL2375274, “Exploration of the structure-activity relationship of a novel tetracyclic class of TSPO ligands-potential novel positron emitting tomography imaging agents” (Bioorg Med Chem Lett, 2013).)
